Series [1] concerns the target Glutamate receptor ionotropic, NMDA 1 (Rattus norvegicus, UniProt P35439). The experiment in a line: Potency for the N-methyl-D-aspartate glutamate receptor 1 glycine site by displacement of [3H]5,7-dichlorokynurenic acid (DCKA) binding in rat brain cortical membranes. The class given is cell membranes, Membrane. In general terms: Displacement assays read how much labelled ligand stays bound in the presence of the test substance.

In series [2] the target is T1, Glutamate receptor ionotropic, AMPA (Rattus norvegicus) (UniProt P19491+P19492+P19493+P19490). The experiment in a line: Dissociation constant(Kb) for Ionotropic glutamate receptor AMPA was determined from inhibition of currents activated by 10(uM) AMPA in Xenopus oocytes expressing rat cerebral cortex poly(A)+ RNA. As to conditions: Oocyte. The class given is functional, cell-based.

Series [3] can be described thus: Selectivity index for the inhibition of NMDA receptors was estimated by dividing Kb AMPA by Kb NMDA.
Series [4] has as its target T1, Glutamate receptor ionotropic, AMPA (Rattus norvegicus). The experiment in a line: Dissociation constant(Kb) for Ionotropic glutamate receptor AMPA as inhibition of currents activated by 10 uM AMPA in Xenopus oocytes expressing rat cerebral cortex poly(A)+ RNA. The format is functional, cell-based. As to conditions: Oocyte.
The species entered for a further series is Mus musculus. The experiment in a line: Anticonvulsant activity was measured by mouse maximal electroshock (MES) assay. The class given is functional. The procedure, abridged: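 Mice; compounds dissolved in 0.05 M Tris, given iv; tested at peak activity 2 min after injection (one compound with slower onset tested at 15 min). Maximal electroshock seizure protection scored; ED50 by Litchfield and Wilcoxon analysis.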

Series [5] can be described thus: Partition coefficient (logP). To be noted: octanol/water. The format is physicochemical.

We go through 39 molecules from ChEMBL document CHEMBL1129955, “Structure-activity relationships of alkyl- and alkoxy-substituted 1,4-dihydroquinoxaline-2,3-diones: potent and systemically active antagonists for the glycine site of the NMDA receptor” (J Med Chem, 1997).

As a reminder, the IC50 is the point on the concentration scale where inhibition reaches its midpoint. As a reminder, the ED50 is the midpoint of the dose-response relation. A lower ED50 goes with greater potency. The logP is the decadic logarithm of the partition coefficient of the neutral form, usually between octanol and water. Low readings indicate lower lipophilicity, high ones higher lipophilicity.

Each structure is given as a SMILES string.

`Oc1nc2cc3c(cc2nc1O)OCO3`: in series [1], the IC50 is more than 100000 nM.

Molecule `COc1cc2[nH]c(=O)c(=O)[nH]c2cc1OC` gave an IC50 in series [1] of 17000 nM.

`O=[N+]([O-])c1c2c(cc3nc(O)c(O)nc13)CCC2`: the Kb in series [2] turned out to be 17000 nM. The Selectivity index in series [3] was 20.

As for `Cc1c(C#N)cc2[nH]c(=O)c(=O)[nH]c2c1[N+](=O)[O-]`, in series [1], the IC50 came to 73 nM.

`CCc1c(Cl)cc2nc(O)c(O)nc2c1[N+](=O)[O-]` had an IC50 in series [1] of 130 nM.

In series [1], `COc1c(Br)cc2[nH]c(=O)c(=O)[nH]c2c1[N+](=O)[O-]` displayed an IC50 of 64 nM.

`CCc1cc2[nH]c(=O)c(=O)[nH]c2cc1Cl` registered an IC50 in series [1] of 1400 nM.

`COc1cc2nc(O)c(O)nc2cc1Br` had an IC50 in series [1] of 1000 nM.

`O=[N+]([O-])c1c(OCCCc2ccccc2)c(F)cc2nc(O)c(O)nc12` yielded an IC50 in series [1] of 4000 nM.

Consider `CCCCOc1c(F)cc2nc(O)c(O)nc2c1[N+](=O)[O-]`, for which the IC50 in series [1] was 4300 nM.

Turning to `Cc1cc2nc(O)c(O)nc2cc1Cl`, in series [1], the IC50 stood at 780 nM.

In the case of `Cc1c(Cl)cc2nc(O)c(O)nc2c1[N+](=O)[O-]`, the Kb in series [4] was 3500 nM. The molecule further gave an ED50 in the series listed under Mus musculus of 1.2 mg/kg. The Selectivity index in series [3] is 440.

In series [5], `CCc1cc2nc(O)c(O)nc2c([N+](=O)[O-])c1Cl` had a logP of 0.92. The ED50 in the series filed under Mus musculus stood at 4.5 mg/kg. This molecule also yielded an IC50 in series [1] of 29 nM.

Consider `CCSc1c(Cl)cc2nc(O)c(O)nc2c1[N+](=O)[O-]`, for which, in series [1], the IC50 is 640 nM.

Molecule `Cc1c(Cl)cc2nc(O)c(O)nc2c1N` gave a half-maximal inhibitory concentration (IC50) in series [1] of 150 nM.

In series [5], `CCc1cc2nc(O)c(O)nc2c([N+](=O)[O-])c1Br` registered a logP of 1.04. This molecule gave an ED50 in the series listed under Mus musculus of 11 mg/kg. Besides, the IC50 in series [1] turned out to be 82 nM.

In series [5], `Cc1cc2nc(O)c(O)nc2c([N+](=O)[O-])c1Cl` returned a logP of 0.44. In the series listed under Mus musculus, this molecule came in with an ED50 of 1.9 mg/kg. The same molecule gave an IC50 in series [1] of 45 nM.

In series [1], `COc1c(Cl)cc2[nH]c(=O)c(=O)[nH]c2c1[N+](=O)[O-]` returned a half-maximal inhibitory concentration (IC50) of 150 nM.

In series [1], `Oc1nc2cc3c(cc2nc1O)CCC3` came in with an IC50 of 15000 nM.

Regarding `O=c1[nH]c2cc3ccccc3cc2[nH]c1=O`, the IC50 in series [1] came out at 16000 nM.

`COc1c(F)cc2[nH]c(=O)c(=O)[nH]c2c1[N+](=O)[O-]`: in series [1], the IC50 was determined as 1900 nM.

On to `O=[N+]([O-])c1c(Br)c(Br)cc2nc(O)c(O)nc12`, for which the logP in series [5] came to 0.74. Also, the ED50 in the series filed under Mus musculus amounted to 7.3 mg/kg. Moreover, in series [1], the IC50 is 20 nM.

The molecule `Cc1c(Br)cc2nc(O)c(O)nc2c1[N+](=O)[O-]` gave a logP in series [5] of 0.61. Also, it took a dose of 2 mg/kg to reach the 50% effect level in the series filed under Mus musculus (ED50). This molecule also gave an IC50 in series [1] of 8.7 nM.

As for `Cc1c(Cl)cc2[nH]c(=O)c(=O)[nH]c2c1[N+](=O)[O-]`, in series [5], the logP was found to be 0.49. This molecule registered an IC50 in series [1] of 4.7 nM.

In the case of `COc1cc2[nH]c(=O)c(=O)[nH]c2c(O)c1OC`, in series [1], the IC50 stood at 17000 nM.

`N#Cc1cc([N+](=O)[O-])c2[nH]c(=O)c(=O)[nH]c2c1` yielded an IC50 in series [1] of 2800 nM.

Molecule `Cc1c(F)cc2nc(O)c(O)nc2c1[N+](=O)[O-]` registered a logP in series [5] of 0.08. The ED50 in the series listed under Mus musculus was found to be 1.8 mg/kg. Also, the IC50 in series [1] is 95 nM.

In turn, `Cc1cc2[nH]c(=O)c(=O)[nH]c2cc1C` yielded an IC50 in series [1] of 3300 nM.

As for `CCc1cc2[nH]c(=O)c(=O)[nH]c2cc1CC`, in series [1], the IC50 was 1800 nM.

In turn, `Cc1cc([N+](=O)[O-])c2[nH]c(=O)c(=O)[nH]c2c1` returned an IC50 in series [1] of 9300 nM.

On to `CCOc1c(F)cc2nc(O)c(O)nc2c1[N+](=O)[O-]`, for which the IC50 in series [1] turned out to be 3600 nM.

Molecule `CCc1cc2[nH]c(=O)c(=O)[nH]c2c([N+](=O)[O-])c1CC` came in with an IC50 in series [1] of 160 nM.

With `Oc1cc2nc(O)c(O)nc2cc1O`, the IC50 in series [1] was more than 100000 nM.

Turning to `O=c1[nH]c2cc(Cl)c(Cl)c([N+](=O)[O-])c2[nH]c1=O` [LICOSTINEL], the logP in series [5] turned out to be 0.21. The ED50 in the series listed under Mus musculus came to 4 mg/kg. Moreover, in series [1], the IC50 amounted to 5.9 nM.

In turn, `Cc1c(C#N)cc2nc(O)c(O)nc2c1[N+](=O)[O-]` came in with a Kb in series [2] of 590 nM. Also, in series [3], the Selectivity index is 20.

On to `Cc1cc2nc(O)c(O)nc2c([N+](=O)[O-])c1C`, for which the logP in series [5] came to 0.58. The molecule also had a Kb in series [4] of 3100 nM. For the same molecule, the 50% effect level in the series listed under Mus musculus (ED50) was put at a dose of 2.6 mg/kg. In series [1], this molecule came in with a 50% inhibitory concentration (IC50) of 29 nM. Besides, the Selectivity index in series [3] is 79.

As for `Nc1c(F)cc2nc(O)c(O)nc2c1[N+](=O)[O-]`, the half-maximal inhibitory concentration (IC50) in series [1] amounted to 11000 nM.

With `O=c1[nH]c2cc3c(c([N+](=O)[O-])c2[nH]c1=O)CCC3`, the IC50 in series [1] was 3100 nM.

In series [1], `COc1cc2[nH]c(=O)c(=O)[nH]c2c(OC(C)=O)c1OC` returned an IC50 of 53000 nM.
